Data published in PMC11897353 (Scientific Reports, 2025).
Entries after “also recorded” stand apart in the source; their conditions may differ.

Tests used:
receptor 5-HT6 = conditions: reported for the endogenous ligand; cited from earlier work
LC3 and p62 = test: Common autophagy pathway protein levels; type: cell-based, human; conditions: SH-SY5Y, 24 h, vs control; Rapamycin 100 nM
Method in brief: (§1)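 Test compound was diluted in medium from a 5 mM DMSO stock and applied to SH-SY5Y cells for 24 h, after 24 h growth and a PBS wash. Controls were untreated medium and rapamycin. Cells were lysed in RIPA with protease/phosphatase inhibitors and protein measured by BCA. Equal protein was run on 6%/12% SDS-PAGE, then PVDF, 3% BSA block, primary overnight 4 °C, ECL. Densitometry; n≥3, mean ± SEM, one-way ANOVA with Tukey.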

SH-SY5Y cells [1] = test: MTT cell viability assay; type: cell-based, human; conditions: SH-SY5Y, 5 µM, 10 µM and 25 µM, 24 h, MTT
Method in brief: (§2)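 SH-SY5Y cells were seeded at 5 × 10³ per well, grown 24 h, then given test compound at 5, 10 or 25 µM for 24 h, in triplicate. A solvent control was included, and 10% SDS added 1 h before the end served as the death control. MTT at 0.5 mg/mL ran 4 h at 37 °C, followed by overnight solubilization in 10% SDS/0.1 M HCl and A570. Results are % MTT reduction versus the negative control (100%); 3 experiments, one-way ANOVA.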

MTT cell viability assay = type: cell-based, human; conditions: human, SH-SY5Y neuroblastoma cells
Method in brief: as §2

[2] = Preliminary zebrafish larvae viability assay; conditions: in vivo, other: larvae exposed to the compound at 2–50 µM
mTOR pathway = mTOR pathway protein phosphorylation by Western blot; type: cell-based, human; conditions: SH-SY5Y, 24 h, vs control; Rapamycin 100 nM
Method in brief: as §1

5-HT6R = 5-HT6R protein levels by Western blot; type: cell-based, human; conditions: SH-SY5Y, 24 h, densitometry vs control; Rapamycin 100 nM
Method in brief: as §1

SH-SY5Y cells [3] = test: Autophagy induction by LC3 immunofluorescence; type: cell-based, human; conditions: for number of autophagosomes per cell / percentage of cells with autophagosomes (LC3-positive punctate pattern): SH-SY5Y, 25 µM, 24 h, vs control; for capacity to induce autophagy: neuroblastoma SH-SY5Y cell line
Method in brief: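 SH-SY5Y cells were grown on coverslips at 20–40% confluence for 24 h, then given test compound at 25 µM for 24 h. Fixation used 4% paraformaldehyde plus DAPI for 20 min. Cells were permeabilized with 0.1% Triton, blocked in 3% BSA, and stained with anti-LC3A/B (1:400, overnight 4 °C) then Alexa 488 secondary. Images at 20x. Cells with LC3 puncta were counted against DAPI nuclei, and puncta per cell by 3D object counting.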

human 5-HT6 receptors = human 5-HT6 receptors (Homo sapiens, UniProt P50406); test: biochemical; type: binding
Chain of human 5-HT6 receptors (P50406 whole entry): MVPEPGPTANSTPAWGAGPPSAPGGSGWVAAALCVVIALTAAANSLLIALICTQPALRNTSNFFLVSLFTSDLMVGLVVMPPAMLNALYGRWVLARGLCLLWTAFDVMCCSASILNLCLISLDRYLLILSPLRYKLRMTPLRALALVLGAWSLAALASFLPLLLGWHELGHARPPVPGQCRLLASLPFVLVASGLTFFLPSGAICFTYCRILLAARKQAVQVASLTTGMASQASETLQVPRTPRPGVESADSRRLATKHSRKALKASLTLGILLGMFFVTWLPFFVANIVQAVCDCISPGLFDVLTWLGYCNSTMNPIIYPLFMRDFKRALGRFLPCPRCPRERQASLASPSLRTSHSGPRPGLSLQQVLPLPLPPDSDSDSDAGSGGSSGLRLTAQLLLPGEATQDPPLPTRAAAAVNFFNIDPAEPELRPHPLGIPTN

SMILES: COc1ccccc1N1CCN(CC(O)c2cn(S(=O)(=O)c3cccc4ccccc34)c3ccccc23)CC1 (stereo not shown) [PUC-10, 2-(4-(2-methoxyphenyl)piperazin-1-yl)-1-(1-(naphthalen-1-ylsulfonyl)-1 H-indol-3-yl)ethan-1-ol]
- LC3-II/LC3-I ratio (LC3 and p62): significant increase
- p62 levels (LC3 and p62): significantly decreased
- total LC3-II levels (LC3 and p62): significantly increased
- cytotoxicity / cellular viability (in words) (SH-SY5Y cells [1]): do not induce cytotoxicity; also recorded: do not cause toxicity
- viability at 24 h, 25 µM (MTT cell viability assay): > 90%
- viability at 48 h [2]: ~85%
- phosphorylated levels of BECN1 (Ser30) (mTOR pathway): significantly increased
- phosphorylated levels of ULK1 (Ser757) (mTOR pathway): significantly decreases
- phosphorylated levels of mTOR (Ser2448) (mTOR pathway): significantly decreases
- expression levels of 5-HT6R (5-HT6R): increases significantly; also recorded: significantly increased
- number of autophagosomes per cell (SH-SY5Y cells [3]): significant increase
- percentage of cells with autophagosomes (LC3-positive punctate pattern) (SH-SY5Y cells [3]): significantly higher percentage
- capacity to induce autophagy (SH-SY5Y cells [3]): high capacity to induce autophagy

SMILES: COc1ccccc1N1CCN(CC(O)c2nn(S(=O)(=O)c3cccc4ccccc34)c3ccccc23)CC1 (stereo not shown) [PUC-55, 2-(4-(2-methoxyphenyl)piperazin-1-yl)-1-(1-(naphthalen-1-ylsulfonyl)-1H-indazol-3-yl)ethan-1-ol]
- LC3-II/LC3-I ratio (LC3 and p62): significant increase
- p62 levels (LC3 and p62): significantly decreased
- total LC3-II levels (LC3 and p62): significantly increased
- cytotoxicity / cellular viability (in words) (SH-SY5Y cells [1]): high cellular viability; also recorded: do not induce cytotoxicity; also recorded: do not cause toxicity
- phosphorylated levels of BECN1 (Ser30) (mTOR pathway): significantly increased
- phosphorylated levels of ULK1 (Ser757) (mTOR pathway): significantly decreases
- phosphorylated levels of mTOR (Ser2448) (mTOR pathway): significantly decreases
- IC50 (human 5-HT6 receptors): 39 nM
- Ki (human 5-HT6 receptors): 37.5 nM
- expression levels of 5-HT6R (5-HT6R): increases significantly; also recorded: significantly increased
- number of autophagosomes per cell (SH-SY5Y cells [3]): significant increase
- percentage of cells with autophagosomes (LC3-positive punctate pattern) (SH-SY5Y cells [3]): significantly higher percentage
- capacity to induce autophagy (SH-SY5Y cells [3]): potent autophagy-inducing activity

SMILES: CO[C@H]1C[C@@H]2CC[C@@H](C)[C@@](O)(O2)C(=O)C(=O)N2CCCC[C@H]2C(=O)O[C@H]([C@H](C)C[C@@H]2CC[C@@H](O)[C@H](OC)C2)CC(=O)[C@H](C)/C=C(\C)[C@@H](O)[C@@H](OC)C(=O)[C@H](C)C[C@H](C)/C=C/C=C/C=C/1C [Rapamycin, reference compound]
- LC3-II/LC3-I ratio (LC3 and p62): significant increase
- p62 levels (LC3 and p62): significantly decreased
- total LC3-II levels (LC3 and p62): significantly increased
- phosphorylated levels of BECN1 (Ser30) (mTOR pathway): significantly increased
- phosphorylated levels of ULK1 (Ser757) (mTOR pathway): significantly decreases
- phosphorylated levels of mTOR (Ser2448) (mTOR pathway): significantly decreases
- expression levels of 5-HT6R (5-HT6R): did not modify the expression levels; also recorded: did not produce significant changes
